Laboratory results reported in ChEMBL document CHEMBL3865785, “Dopaminergic isoquinolines with hexahydrocyclopenta[ij]-isoquinolines as D2-like selective ligands” (Eur J Med Chem, 2016).

Tests used:
Homo sapiens = species: Homo sapiens; experiment: Selectivity ratio of Ki for D1-like dopaminergic receptor (unknown origin) in striatal membranes to Ki for D2-like dopaminergic receptor (unknown origin) in striatal membranes; type: cell membranes
[1] = Displacement of [3H]SCH23390 from D1-like dopaminergic receptor (unknown origin) in striatal membrane measured after 1 hr by liquid scintillation counting method; type: cell membranes, Homo sapiens, Striatum
In short: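 Striatal membranes homogenized in 50 mM Tris-HCl pH 7.4, centrifuged twice at 20000 g. Resuspended in Tris with 5 mM MgSO4, 0.5 mM EDTA, 0.02% ascorbic acid. 100 µg protein incubated 1 h at 25 °C with 0.25 nM (final) [3H]SCH 23390 plus drug. Nonspecific binding defined with 30 μM SK&F 38393. GF/B filtration, scintillation counting. Mean ± SEM, n = 3.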

[2] = Cytotoxicity against HUVEC assessed as reduction in cell viability at 30 uM measured after 24 hrs by MTT assay relative to control; type: toxicity, cell-based; conditions: human
In short: (§1)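 Neutrophils isolated from healthy-donor buffy coats by Ficoll-Hypaque gradient; HUVEC from collagenase isolation, passage ≤1. Cells at 10^5 per 100 µL supplemented RPMI, incubated 24 h at 37 °C with or without compound (30 μM). MTT added (solution made at 2 mg/mL in PBS), further 3 h at 37 °C; colorimetric readout vs vehicle. Mean ± SEM, n = 3 independent experiments.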

[3] = Induction of apoptosis in human neutrophils assessed as late apoptotic cells at 30 uM measured after 24 hrs by Annexin-V-FITC/propidium iodide staining-based flow cytometric analysis (reference value: 0.06%); type: cell-based; conditions: neutrophil
[4] = Induction of apoptosis in HUVEC at 30 uM measured after 24 hrs by Annexin-V-FITC/propidium iodide staining-based flow cytometric analysis; type: cell-based; conditions: human
[5] = Induction of apoptosis in human neutrophils assessed as early apoptotic cells at 30 uM measured after 24 hrs by Annexin-V-FITC/propidium iodide staining-based flow cytometric analysis (reference value: 1.1%); type: cell-based; conditions: neutrophil
[6] = Displacement of [3H]raclopride from D2-like dopaminergic receptor (unknown origin) in striatal membrane measured after 1 hr by liquid scintillation counting method; type: cell membranes, Homo sapiens, Striatum
In short: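 Striatal membranes washed by four 20000 g centrifugations. Resuspended in Tris buffer with 120 mM NaCl, 5 mM KCl, 1 mM CaCl2, 1 mM MgCl2, 0.1% ascorbic acid. 200 µg protein incubated 1 h at 25 °C with 0.5 nM (final) [3H]raclopride plus drug. Nonspecific binding defined with 50 µM apomorphine. Filtration, scintillation counting. Mean ± SEM, n = 3.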

[7] = Induction of apoptosis in human neutrophils assessed as viable cells at 30 uM measured after 24 hrs by Annexin-V-FITC/propidium iodide staining-based flow cytometric analysis (reference value: 93.52%); type: cell-based, Neutrophil; conditions: read-out: Activity
[8] = Cytotoxicity against human neutrophils assessed as reduction in cell viability at 30 uM measured after 24 hrs by MTT assay relative to control; type: toxicity, cell-based; conditions: neutrophil; in short: as §1
[9] = Induction of apoptosis in human neutrophils assessed as necrotic cells at 30 uM measured after 24 hrs by Annexin-V-FITC/propidium iodide staining-based flow cytometric analysis (reference value: 5.33%); type: cell-based; conditions: neutrophil

Compound	Ratio Ki (Homo sapiens)	Ki [1] [µM]	pKi [1]	Ki [6] [µM]	pKi [6]	Activity [2]	Activity [3] [%]	Activity [4]	Activity [5] [%]	viability at 24 h, 30 µM [7] [%]	Activity [8]	Activity [9] [%]
Oc1cc2c(cc1O)C(/C=C/c1ccccc1)NCC2 (centres undefined)	6.73	9.57	5.048	1.42	5.869							
CN1CCc2cc(O)c(O)c3c2C1CC3c1ccccc1 (centres undefined)						Non-Toxic	3.06	Non-Toxic	0.15	94.7	Non-Toxic	5.05
C/C=C/C1NCCc2cc(OC)c(OC)cc21 (centres undefined)	5.15	45.6	4.347	8.86	5.059							
C=CCN1CCc2cc(OC)c(OC)cc2C1/C=C/C (centres undefined)	2.72	37.6	4.432	13.8	4.86							
C=CCN1CCc2cc(O)c(O)c3c2C1CC3c1ccccc1 (centres undefined)						Non-Toxic	0.33	Non-Toxic	6.86	89.9	Toxic	3.03
C/C=C/C1NCCc2cc(O)c(O)cc21 (centres undefined)	126	57.7	4.246	0.458	6.352							
C/C=C/C1c2cc(OC)c(OC)cc2CCN1C (centres undefined)	1.24	18.3	4.74	14.7	4.833							
Oc1cc2c3c(c1O)C(c1ccccc1)CC3NCC2 (centres undefined)						Non-Toxic	0.05	Non-Toxic	0.08	95.3	Non-Toxic	4.53
C=CCN1CCc2cc(OC)c(OC)cc2C1/C=C/c1ccccc1 (centres undefined)	6.58	7.68	5.133	1.17	5.942							

Further lines, with some results ahead:

Ratio Ki (Homo sapiens)	Ki [1] [µM]	pKi [1]	Ki [6] [µM]	pKi [6]	Compound	Activity [2]	Activity [3] [%]	Activity [4]	Activity [5] [%]	viability at 24 h, 30 µM [7] [%]	Activity [8]	Activity [9] [%]
55.9	3.19	5.498	0.057	7.264	CN1CCc2cc(O)c(O)cc2C1/C=C/c1ccccc1 (centres undefined)	Non-Toxic	0.12	Non-Toxic	3.24	89.7	Non-Toxic	6.94
95.2	1.71	5.766	0.018	7.749	C=CCN1CCc2cc(O)c(O)cc2C1/C=C/C (centres undefined)	Non-Toxic	0.11	Non-Toxic	0.28	93.5	Non-Toxic	0.1
14.2	6.2	5.251	0.436	6.376	COc1cc2c(cc1OC)C(/C=C/c1ccccc1)N(C)CC2 (centres undefined)							
0.98	0.55	6.26	0.56	6.837	NCCc1ccc(O)c(O)c1 [DOPAMINE]							
17.9	1.29	5.897	0.072	7.181	C/C=C/C1c2cc(O)c(O)cc2CCN1C (centres undefined)	Non-Toxic	0.3	Non-Toxic	3.95	93.3	Non-Toxic	2.43
0.74	4.56	5.36	6.18	5.244	COc1cc2c(cc1OC)C(/C=C/c1ccccc1)NCC2 (centres undefined)							
147	6.04	5.267	0.041	7.408	C=CCN1CCc2cc(O)c(O)cc2C1/C=C/c1ccccc1 (centres undefined)	Non-Toxic	0.16	Non-Toxic	0.15	93.6	Non-Toxic	6.11
